Assay outcomes: PubChem BioAssay, several laboratories
This is a sample that favours compounds with a hit; in the whole collection about 2.1% have one here.
Mot1-301 SUMO = inhibitors of SUMOylation pathway: yeast Mot1-301 growth rescue; 320,000 tested, 1% active; growth rescue, % at 18.8 µM; S. cerevisiae Mot1-301 growth rescue, ATP luminescence, 38.5C; percent above DMSO median, 100 means doubled; AID 2716;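 active means every valid replicate shows activation above 250% relative to neutral control wells; inactive means the rest, any valid replicate at or below 250%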;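 further: OY570 slx delta 5 strain wells were the positive control but not used for scaling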
UCH37 inh = human UCH37 deubiquitinating enzyme inhibition; Q9Y5K5; purified proteasome/UCH37, Ub-AMC cleavage fluorescence; inhibition, % (no concentration beside the values); 330,000 tested, 0.33% active; AID 588478;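 active means mean inhibition over replicate wells above about 20%, limit read from the data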;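 further: 0% = compound-free wells with enzyme and 100% = wells lacking proteasome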
Target sequence (Q9Y5K5 whole entry, looked up): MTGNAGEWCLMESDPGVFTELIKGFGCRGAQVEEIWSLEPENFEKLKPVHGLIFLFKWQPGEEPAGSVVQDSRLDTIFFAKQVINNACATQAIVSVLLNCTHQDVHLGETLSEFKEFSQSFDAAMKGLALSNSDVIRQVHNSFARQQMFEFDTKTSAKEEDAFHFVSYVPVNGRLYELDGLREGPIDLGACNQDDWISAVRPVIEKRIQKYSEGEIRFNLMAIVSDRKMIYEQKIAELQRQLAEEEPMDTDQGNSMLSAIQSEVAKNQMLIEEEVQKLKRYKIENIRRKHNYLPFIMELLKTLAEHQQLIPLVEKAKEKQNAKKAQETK
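Material: human UCH37 enzyme supplied as purified proteasome complex. Measure: % inhibition of Ub-AMC cleavage fluorescence. Medium: pH 7.4 Tris-HCl (50 mM) with ovalbumin, ATP-MgCl2, DTT. Times: 30 min preincubation with enzyme, 25 min cleavage at room temperature. Detection: AMC fluorescence intensity at 355/460 nm.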
ARNT-TACC3 inh = ARNT/TACC3 interaction disruption; AlphaScreen His-ARNT PAS-B/GST-TACC3 binding, luminescence; TACC3 fragment carries E629A point mutation; Q9Y6A5; 390,000 tested, 0.66% active; inhibition, % at 9.99 µM;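 active means mean inhibition of replicates at least 50% and at least half of replicates each reaching 50%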;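 further: 0% = complete ARNT plus TACC3 wells and 100% = ARNT alone without TACC3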
Cardiac RTF inh = cardiac RTF calcium desensitization; P19429+P45379; IANBD-labeled cardiac RTF, Ca2+ fluorescence; inhibition, % at 7.15 µM; 340,000 tested, 0.12% active; AID 493244;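 active means inhibition above the mean inhibition of all tested compounds plus 3 SD, cut at about 17% in these data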;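 further: assay run at fixed EC70 calcium of 1.6 mM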
Efflux pump mplx = antifungal efflux pump inhibition, Nile Red retention; 330,000 tested, 0.44% active; AID 485275; inhibition, % at 10 µM; S. cerevisiae Candida pump triplex;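 active means plate passing quality check with inhibition over a set limit, or well fluorescence over plate mean plus 4 SD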;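 further: Nile Red retained in pooled yeast measured as flow cytometry median fluorescence; 0% = buffer negative control and 100% = Enniatin B positive control; higher means more Nile Red kept so more efflux inhibition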
cardiac RTF act = increases calcium sensitivity of human cardiac regulated thin filaments. 340,000 tested, 0.24% active. IANBD-labeled TnC RTF fluorescence at EC20 calcium; 0% EC20 calcium, 100% full calcium. activation, % at 7.2 µM. AID 493008;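 active means activation above the mean over all tested compounds plus 3 SD, cut at about 30% in these data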;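 further: rise in fluorescence read as greater calcium sensitivity of cardiac thin filaments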
UCH37 reconfirm = UCH37 Ub-AMC cleavage inhibition, confirmed; Proteasome-bound UCH37, Ub-AMC cleavage fluorescence; inhibition, % at 20 µM; 480 tested, 27% active; shares compounds with UCH37 inh; AID 624100;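 active means average inhibition over replicates above about 50%, so the earlier screening hit is confirmed, limit read from the data; inactive means the rest, counted as false positives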;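 further: based on cleavage rate fitted by regression over a 30 min kinetic read; 0% = proteasome plus Ub-AMC and 100% = Ub-AMC without proteasome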
An asterisk follows results filed as active; . = no result shown.

SMILES | Mot1-301 SUMO | UCH37 inh | ARNT-TACC3 inh | Cardiac RTF inh | Efflux pump mplx | cardiac RTF act | UCH37 reconfirm
COc1ccccc1-c1coc2cc(O)cc(O)c2c1=O | 9 | 48* | 8 | 3 | 0 | -3 | -6
Cn1cnc([N+](=O)[O-])c1Nc1ccc(O)cc1 | -16 | 52* | 7 | -9 | 0 | -3 | 0
O=C(NNS(=O)(=O)c1ccc2ccccc2c1)C1CCN(Cc2ccccc2)CC1 | -6 | -1 | -2 | 13 | 0 | -4 | .
NC(=S)n1[nH]c(-c2ccccc2)c(N=Nc2ccccc2C(=O)N2CCOCC2)c1=O | 6 | 54* | 4 | -1 | 0 | -1 | 6
Cc1ccccc1S(=O)(=O)N1[C@@H](c2ccc(Cl)cc2)C(C(=O)O)=CC[C@H]1c1ccc(Cl)cc1 | 112 | 3 | 10 | -1 | 0 | -8 | .
Cc1ccc(SC2=C(Sc3ccc(C)cc3)C(=O)c3ccccc3C2=O)cc1 | -11 | 52* | -1 | -2 | 0 | 4 | 29
Cc1[nH]n(-c2ccccc2)c(=O)c1C(C[N+](=O)[O-])c1ccc(Cl)cc1 (centres undefined) | . | 41* | 10 | 0 | 0 | 1 | -1
CC(C)(Cc1ccc(O)cc1)NC(=O)CC(=O)NN=Cc1ccc([N+](=O)[O-])cc1 | . | 7 | . | . | . | . | .
CN(C)C=Nc1cc(=O)n(C)c(=O)n1CC1CC1 | . | 1 | . | . | . | . | .
O=C(/C=C/c1ccccc1)N/C(=C/c1ccccc1)C(=O)N1CCOCC1 | -6 | 45* | 5 | 12 | 0 | 4 | 4
COc1cccc(NC2=C(Cl)C(=O)OC2OC(=O)c2ccco2)c1 (centres undefined) | -4 | 37* | -5 | -8 | 0 | 2 | 5
Cc1cccc(C=NNC(=O)c2sccc2-n2cccc2)c1 | . | 3 | . | . | . | . | .
CN(C)/C=C/C(=O)c1ccc(Br)cc1 | 9 | 5 | 0 | -12 | 0 | -8 | .
O=C1C(N2CCOCC2)=C(n2nnc3ccccc32)C(=O)c2ccccc21 | -59 | 72* | 45* | -2 | 0 | -7 | 88*
Cc1ccc(N2CC(C(=O)NCCC3=CCCCC3)CC2=O)cc1 (centres undefined) | 234 | 41* | -2 | 4 | 0 | -3 | 55*
O=S(=O)(NCc1ccccc1)c1ccc(F)cc1Br | 10 | -2 | -6 | 7 | 0 | 0 | .
COc1ccccc1OCC(O)CO (centres undefined) | 5 | 1 | -2 | 1 | 0 | 8 | .
CCN1C(=O)/C(=C/C=C2/CCCN2C)OC1=S | 9 | 29* | 12 | -38 | 0 | 32* | 36
CC(CC(=O)NC(C)C)=NNC(=O)C(c1ccccc1)c1ccccc1 | . | 4 | . | . | . | . | .
COc1cc(NC(=O)COC(=O)CON=C(C)c2ccc3c(c2)OCO3)cc(OC)c1 | . | 0 | . | . | . | . | .
CC(=O)N(N=C1Sc2ccccc2C1=O)c1ccccc1 | . | 31* | . | . | . | . | 19
Cc1cc(C)c(Nc2cc(S(=O)(=O)O)c(N)c3c2C(=O)c2ccccc2C3=O)c(C)c1 | -25 | 34* | 55* | 4 | 0 | -11 | 93*
Clc1ccc(CSc2ccc(-c3ccccn3)nn2)cc1 | -27 | -1 | 12 | -2 | 0 | 3 | .
CCOc1ccc(C=NNc2ccc(S(=O)(=O)Nc3ccccc3C(=O)O)cc2[N+](=O)[O-])cc1OC | . | 44* | -2 | 1 | 0 | -3 | 75*
Cc1ccccc1NC1=C/C(=N\S(=O)(=O)c2cccs2)c2ccccc2C1=O | -6 | 78* | 16 | -3 | 0 | -6 | 3
SMILES | Mot1-301 SUMO | UCH37 inh | ARNT-TACC3 inh | Cardiac RTF inh | Efflux pump mplx | cardiac RTF act | UCH37 reconfirm
CCOC(=O)N1CCN(C2=C(NS(=O)(=O)c3ccc(NC(C)=O)cc3)C(=O)c3ccccc3C2=O)CC1 | -12 | 30* | 31* | -2 | 0 | -3 | 15
CCCCCc1ccc(-c2cn(Cc3ccc(C)cc3)nn2)cc1 | 366 | 35* | -6 | -15 | 0 | 5 | 2
COc1ccc(NC(=O)/C=C/c2c(Cl)nc3ccccn23)cc1 | 3 | 37* | -6 | -2 | 0 | -6 | 9
Oc1ccc(C=NNC(=S)NCC2CCCO2)cc1 (centres undefined) | . | 8 | . | . | . | . | .
COC(=O)/C(N=Nc1cccc(C(F)(F)F)c1)=C(\C)O | 7 | 43* | -4 | -48 | 0 | -6 | 16
Cn1c(SC(C(=O)Nc2ccc(F)cc2)c2ccccc2)nc2ccccc21 (centres undefined) | . | 45* | -1 | -10 | 0 | 4 | -5
CC(Oc1ccccc1)C(=O)N=Nc1c(O)[nH]c2ccc([N+](=O)[O-])cc12 (centres undefined) | 2 | 67* | 22 | -8 | 0 | -3 | 46
Clc1cccc(NN=Cc2ccc(N3CCOCC3)cc2)c1 | . | -23 | . | . | . | . | .
CCOC(=O)/C(=C/C=C1\Sc2ccccc2N1CC)C(C)=O | 2 | 30* | 2 | -220 | 0 | 128* | 32
COc1ccc2cc(C=NO)c(Cl)nc2c1 | . | -12 | . | . | . | . | .
O=C(O)c1cccc(NC2=C(Cl)C(=O)c3ccccc3C2=O)c1 | . | 46* | 16 | 1 | . | -5 | 25
CC1Cc2ccccc2N1C(=O)CON=Cc1ccc(OC(F)F)cc1 (centres undefined) | . | 0 | . | . | . | . | .
CC(=O)Nc1nc(SCC(=O)NCc2ccc(F)cc2)[nH]c(=O)c1NC(=O)c1cccs1 | 7 | 43* | . | 1 | 0 | -6 | 9
CCOC(=O)C1CCN(C(=O)c2ccc(Cl)c(S(=O)(=O)N3CCOCC3)c2)CC1 | . | 5 | 5 | 0 | 0 | -3 | .
COCc1nnc(NC(=O)c2ccc(S(=O)(=O)N3CCCc4ccccc43)cc2)o1 | -4 | 0 | . | -14 | 0 | -6 | .
O=C(O)COc1ccc(C=NNC(=O)/C(=C/C=C/c2ccccc2)NC(=O)c2ccccc2)cc1 | . | 18 | . | . | . | . | .
CC(=O)NCCC(=O)NCC1(N(C)Cc2ccccc2)Cc2ccccc2C1 | -6 | 2 | -6 | -7 | 0 | -2 | .
CN(Cc1c(C(=O)NN=Cc2ccccc2)nnn1-c1nonc1N)C1CCCCC1 | . | 0 | . | . | . | . | .
O=C(N=Nc1c(O)[nH]c2ccc([N+](=O)[O-])cc12)c1ccccc1[N+](=O)[O-] | 6 | 61* | 13 | -2 | 0 | 0 | 14
COc1cccc(N2C(=O)CC(c3c[nH]c4ccccc34)C2=O)c1 (centres undefined) | -6 | -1 | -10 | 3 | 0 | -1 | .
O=C(COc1ccccc1[N+](=O)[O-])NN=Cc1ccc[nH]1 | . | 4 | . | . | . | . | .
COC(=O)c1ccc(C=NNC(=O)c2c(C)nc3ccc(Cl)cn23)cc1 | . | 3 | . | . | . | . | .
NS(=O)(=O)c1ccc(N=Nc2c[nH]c(=O)c(O)c2)cc1 | -13 | 33* | 52* | -37 | 1 | 58* | 40
